ChEMBL document CHEMBL1152967, “Scalarane-based sesterterpenoid RCE-protease inhibitors isolated from the Indonesian marine sponge Carteriospongia foliascens” (J Nat Prod, 2009)
pIC50: −log10 of the molar value. In brackets after ≈: the same amount, converted by molar mass.

What was measured:
Caco-2 = assay: Cytotoxicity against human Caco-2 cells harboring wild type Ras after 3 days; type: functional, cell-based; conditions: Caco-2, 72 h
CAAX prenyl protease 2 = molecular target: T1, CAAX prenyl protease 2 (Homo sapiens, UniProt Q9Y256); assay: Inhibition of human RCE1
T1 sequence (Q9Y256 whole entry): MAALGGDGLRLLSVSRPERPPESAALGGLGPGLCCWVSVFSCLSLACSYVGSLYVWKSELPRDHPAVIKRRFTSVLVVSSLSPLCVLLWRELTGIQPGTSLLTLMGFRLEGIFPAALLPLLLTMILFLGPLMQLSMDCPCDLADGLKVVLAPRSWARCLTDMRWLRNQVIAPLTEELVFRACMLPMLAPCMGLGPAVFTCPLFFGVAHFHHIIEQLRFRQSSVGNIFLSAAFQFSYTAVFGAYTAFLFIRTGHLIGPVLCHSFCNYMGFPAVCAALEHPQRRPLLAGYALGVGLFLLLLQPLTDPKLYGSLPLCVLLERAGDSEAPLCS
In short: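 Substrate was a fluorescent-labeled peptide from the carboxy terminus of farnesylated K-Ras. Cleavage was analyzed by reversed-phase HPLC. IC50 is reported in µg/mL.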

PC-3 = assay: Cytotoxicity against human PC3 cells harboring mutated PTEN and p53 after 3 days; type: functional, cell-based; conditions: PC-3, 72 h
LoVo = assay: Cytotoxicity against human LoVo cells harboring mutated K-Ras after 3 days; type: functional, cell-based; conditions: 72 h
[1] = Cytotoxicity against human MDA468 cells harboring mutated PTEN and p53 after 3 days; type: functional, cell-based; conditions: MDA-MB-468, 72 h

| SMILES | IC50 (Caco-2) [µg/mL] | pIC50 (CAAX prenyl protease 2) | IC50 (PC-3) [µg/mL] | IC50 (LoVo) [µg/mL] | IC50 [1] [µg/mL] |
| --- | --- | --- | --- | --- | --- |
| CCC(O)CC(=O)O[C@H]1C[C@H]2[C@@](C)(CC[C@H]3[C@@](C)(CC)CCC[C@]23C)[C@@H]2C[C@@H](O)C(C(C)=O)=C[C@@]12C (stereo not given in full) | > 10 | < 3.70 | > 10 | > 10 | > 10 |
| CCC(O)CC(=O)O[C@H]1C[C@@H]2[C@@]3(C)CCC[C@](C)(CC)[C@@H]3CC[C@@]2(C)[C@@H]2C=CC3=C(C(=O)OC3(C)O)[C@@]12C (stereo not given in full) | 6.2 (≈ 11.7 µM) | 4.77 | 3.7 (≈ 7 µM) | 3.4 (≈ 6.43 µM) | > 10 |
| CC[C@@]1(C)CCC[C@]2(C)[C@H]3C[C@H](OC(=O)CC(O)C(C)C)[C@]4(C)C=C(C(C)=O)[C@H](O)C[C@H]4[C@]3(C)CC[C@@H]12 (stereo not given in full) | 3.4 (≈ 6.58 µM) | 4.13 | 3.8 (≈ 7.35 µM) | 7.6 (≈ 14.7 µM) | 9.5 (≈ 18.4 µM) |
| CCO[C@@H]1C[C@H]2[C@]3(C)CC[C@H]4[C@@](C)(CC)CCC[C@]4(C)[C@H]3C[C@H](OC(=O)CC(O)C(C)C)[C@]2(C)C2=C1C(C)(O)OC2=O (stereo not given in full) | 4.2 (≈ 7.13 µM) | 5.14 | 3.2 (≈ 5.43 µM) | 2.9 (≈ 4.93 µM) | 4.4 (≈ 7.47 µM) |
